An excerpt weighted towards active compounds, which were near 4.8% of everything screened.
PAFAH1B3 FP inh = PAFAH1B3 (human) inhibition; recombinant PAFAH1B3, FP-rhodamine probe, fluorescence polarization; inhibition, % at 3.39 µM; hit rate 0.28% among 340,000;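 active = inhibition above the screen-wide average of all tested compounds plus 3 SD, cut at about 25% in these data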;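 note: 0% = enzyme with DMSO only and 100% = wells lacking PAFAH1B3 protein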
Target sequence (Q15102 whole entry, looked up): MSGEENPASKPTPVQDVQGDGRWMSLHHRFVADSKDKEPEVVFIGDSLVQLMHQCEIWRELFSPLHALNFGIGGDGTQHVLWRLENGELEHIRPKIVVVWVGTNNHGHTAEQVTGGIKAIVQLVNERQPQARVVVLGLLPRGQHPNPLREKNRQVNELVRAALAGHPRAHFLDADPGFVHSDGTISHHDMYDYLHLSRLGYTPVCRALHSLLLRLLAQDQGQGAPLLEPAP
PAFAH1B2 FP inh = inhibitors of human PAFAH1B2 | P68402 | recombinant PAFAH1B2, FP-rhodamine activity probe, fluorescence polarization | hit rate 1.2% among 340,000 | inhibition, % at 3.39 µM;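 active = inhibition above the mean of all tested compounds plus 3 SD, cut at about 24% in these data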;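 note: 0% = enzyme with DMSO and 100% = wells lacking PAFAH1B2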
PAFAH2 FP inh = PAFAH2 (human) inhibition; Q99487; recombinant PAFAH2, FP-rhodamine activity probe, fluorescence polarization; inhibition, % at 3.39 µM; hit rate 0.99% among 340,000;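 active = inhibition above the mean over all tested compounds plus 3 SD, cut at about 30% in these data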;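 note: inhibitors block probe labeling of enzyme so polarization drops; 0% = enzyme with DMSO and 100% = wells lacking PAFAH2 protein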
UCH37 DUB inh = human UCH37 deubiquitinating enzyme inhibition; Q9Y5K5; purified proteasome/UCH37, Ub-AMC cleavage fluorescence; inhibition, % (concentration not given with the values); hit rate 0.33% among 330,000;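 active = mean inhibition over replicate wells above about 20%, limit read from the data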;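 note: 0% = compound-free wells with enzyme and 100% = wells lacking proteasome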
Target sequence (Q9Y5K5 whole entry, looked up): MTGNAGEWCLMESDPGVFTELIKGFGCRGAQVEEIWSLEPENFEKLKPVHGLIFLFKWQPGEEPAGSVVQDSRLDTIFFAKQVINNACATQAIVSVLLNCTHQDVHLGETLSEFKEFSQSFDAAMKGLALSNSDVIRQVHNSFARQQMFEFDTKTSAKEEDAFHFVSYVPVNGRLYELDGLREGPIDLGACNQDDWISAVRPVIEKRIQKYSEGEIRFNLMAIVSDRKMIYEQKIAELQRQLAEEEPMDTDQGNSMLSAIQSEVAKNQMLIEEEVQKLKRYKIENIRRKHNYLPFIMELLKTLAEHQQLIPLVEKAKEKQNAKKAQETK
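Test system – human UCH37 enzyme supplied as purified proteasome complex · Incubation – 30 min preincubation with enzyme, 25 min cleavage at room temperature · Detection – AMC fluorescence from Ub-AMC cleavage, excitation 355 nm, emission 460 nm · Benchmarks – no-proteasome wells (full inhibition) and compound-free wells (no inhibition)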
pPAFAH FP inh = pPAFAH (human) enzyme inhibition | recombinant pPAFAH, FP-rhodamine probe fluorescence polarization | inhibition, % at 3.39 µM | hit rate 1.5% among 330,000 | AID 463082;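 active = inhibition above the mean inhibition across the screen plus 3 SD, cut at about 25% in these data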;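 note: inhibitors block binding of the rhodamine activity-based probe so polarization drops; 0% = enzyme with DMSO and 100% = wells lacking pPAFAH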
NR3A LBD binder = NR3A (human) ligand-binding domain modulation; AID 1259313; NR3A LBD differential scanning fluorimetry, Tm shift; 0% = protein alone, 100% = glycine-bound protein; hit rate 2.5% among 340,000; Tm shift relative to glycine control, % at 25 µM;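 active = melting temperature shift of at least 10% of the positive control shift, at one fixed dose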
Active calls of the source: *; nt = no result given.

SMILES | PAFAH1B3 FP inh | PAFAH1B2 FP inh | PAFAH2 FP inh | UCH37 DUB inh | pPAFAH FP inh | NR3A LBD binder
O=C(O)c1ccccc1C=NNC(=O)C1CCCC1 | nt | nt | nt | 0 | nt | nt
COc1ccc(C(=O)Nc2nnc(-c3cccs3)s2)cc1 | 1 | 2 | -10 | -5 | 0 | 2
COc1ccc(N=C2NC(=O)/C(=C/C=C/c3ccccc3)S2)cc1 | -3 | 1 | 1 | 10 | 6 | 14*
O=S(=O)(Nc1cccc(S(=O)(=O)N2CCOCC2)c1)c1ccc(Cl)s1 | 4 | 0 | 2 | 2 | -1 | 1
CCCc1nn(C)c(C(=O)Nc2cccc3ccccc23)c1Cl | 2 | 2 | 5 | 1 | 10 | 12*
O=C(NN=Cc1cccnc1)c1ccc(Cl)c(Cl)c1 | nt | nt | nt | 5 | nt | nt
Cc1cc(NS(=O)(=O)c2ccc(Nc3nc(-c4ccc(C)c(C)c4)cs3)cc2)no1 | -2 | 8 | 25 | 5 | 34* | 16*
O=C(NCc1ccccc1)c1c[nH]c2ccc(S(=O)(=O)Nc3ccc4c(c3)OCCO4)cc2c1=O | -9 | -8 | -21 | 0 | 1 | 12*
Cc1ccc(SCCc2ccc(C)nc2)cc1 | 12 | 28* | 2 | 8 | 0 | -1
O=C(CCNC(=O)c1ccc(Br)cc1)Nc1ccc(S(=O)(=O)Nc2ncccn2)cc1 | 5 | 2 | 7 | 3 | 28* | 1
O=C(CNC(=O)c1ccccc1F)NN=Cc1cccs1 | nt | nt | nt | 1 | nt | nt
N#CC1=C(N)NC(SCC(=O)Nc2ccc(Br)cc2)=C(C#N)C12CCCCC2 | 7 | 13 | 4 | 3 | 8 | 31*
O=C(NN=C1CCc2ccccc21)c1ccc(O)cc1 | nt | nt | nt | 0 | nt | nt
Cc1ccc(Oc2ncccc2C=NO)cc1 | nt | nt | nt | 3 | nt | nt
CCOc1cc(C=NNC(=O)C(=O)NCc2cccnc2)ccc1O | nt | nt | nt | 12 | nt | nt
Cc1[nH]c2ccccc2c1C=NNC(=O)c1ccccc1 | nt | nt | nt | 10 | nt | nt
CC(=O)/C(N)=N/Nc1cccc(Cl)c1 | -1 | -8 | -20 | 3 | 1 | 20*
CCN(CC(=O)NCc1ccc(F)cc1)CC(=O)Nc1cc(S(=O)(=O)N(C)C)ccc1C | -2 | -3 | 2 | 1 | 29* | -1
COC(=O)NN=Cc1cccc(OC(=O)c2cccs2)c1 | nt | nt | nt | 5 | nt | nt
O=[N+]([O-])c1ccc(N/N=C\c2cccn2-c2ccccc2)nc1 | 0 | 6 | -2 | nt | 29* | -1
CCOC(=O)c1ccc(NC(=O)C(=O)NCCc2ccc(OC)cc2)cc1 | 10 | 10 | -3 | 2 | -2 | 0
Cc1sc(-n2c(C)cc(/C=C3\SC(=S)NC3=O)c2C)c(C#N)c1C | 10 | 1 | 15 | 5 | 31* | -25
O=C(NN=Cc1ccccn1)c1cccnc1 | nt | nt | nt | 4 | nt | nt
COc1cc(/C=N\Nc2ccc([N+](=O)[O-])cc2)ccc1OCC(=O)Nc1ccc(C)c(C)c1 | 2 | 4 | -2 | nt | nt | 17*
Cc1cc(NS(=O)(=O)c2ccc(NC(=S)NC(=O)c3ccc(F)cc3)cc2)no1 | 7 | 4 | -1 | -5 | 4 | 14*
SMILES | PAFAH1B3 FP inh | PAFAH1B2 FP inh | PAFAH2 FP inh | UCH37 DUB inh | pPAFAH FP inh | NR3A LBD binder
O=C1c2ccccc2C(=O)c2c1ccc(C(=O)N1CCCCC1)c2NCCO | 7 | 0 | -1 | 5 | 1 | 12*
Cc1ccc(-c2cc(C(=O)O)c3cc(Br)ccc3n2)o1 | 10 | 23 | 12 | -247 | 28* | 1
Cc1n[nH]c(=S)n1N=Cc1ccc(OCc2ccc(Cl)cc2Cl)cc1 | nt | nt | nt | 0 | nt | nt
CCOc1ccc(N2C(=O)CS/C2=C(\C(Cl)=C(Cl)Cl)[N+](=O)[O-])cc1 | 11 | 2 | 0 | 8 | 28* | -1
O=C(Cc1ccccc1)Nc1nc(=O)c2ccccc2s1 | 6 | 6 | 11 | 5 | 3 | -2
CCCSc1nsc(NC(=O)Nc2ccc(F)cc2F)n1 | -1 | -2 | -4 | 4 | -3 | 14*
COc1cccc(Cn2c(=S)[nH]c3ccc(N4CCOCC4)cc3c2=O)c1 | -7 | -2 | 3 | -135 | 20 | 22*
Cn1cc(C(=O)NN=CC2=C(N3CCOCC3)/C(=C/c3ccc([N+](=O)[O-])cc3)CC2)ccc1=O | nt | nt | nt | 2 | nt | nt
Cn1c(SCC(=O)NN=Cc2ccncc2)nc2ccccc21 | nt | nt | nt | 3 | nt | nt
Clc1ccccc1OCc1nc(-c2ccccn2)no1 | -1 | 3 | -4 | 3 | 5 | 11*
CCOc1ccc(N2C(=O)C(c3ccccc3)=C(c3nc4ccccc4s3)C2NC(C)=O)cc1 (centres undefined) | 4 | -1 | -6 | 5 | 26* | -2
COc1cccc(C=Nn2c(C3CCCCC3)n[nH]c2=S)c1 | nt | nt | nt | 4 | nt | nt
ON=Cc1ccc2ccccc2c1 | nt | nt | nt | -5 | nt | nt
COc1ccc(N(CC(=O)NN=Cc2ccccc2F)S(=O)(=O)c2ccccc2)cc1 | nt | nt | nt | 2 | nt | nt
CN(C)S(=O)(=O)c1ccc(C(=O)Nc2nnc(SCc3cccc4ccccc34)s2)cc1 | -11 | -11 | -13 | -132 | 2 | 26*
O=C(Nc1nc(-c2cccc([N+](=O)[O-])c2)cs1)C(c1ccccc1)c1ccccc1 | -28 | -22 | -41 | 0 | -1 | -1
Cc1ccc(NC(=O)c2nc[nH]c2C(=O)NCCCCCNC(=O)OC(C)(C)C)cc1 | 2 | -4 | -10 | 1 | 2 | -9
O=C(O)C1CCCN(S(=O)(=O)c2ccc(Cl)s2)C1 (centres undefined) | 6 | 29* | -2 | 5 | 4 | -1
COc1ccc(OCc2nnc(SCC(=O)NC3CCCCC3)o2)cc1 | -8 | 2 | -1 | 5 | -3 | -3
CCn1cc(C=NNC(=O)c2csc3ccccc23)c(C)n1 | nt | nt | nt | 3 | nt | nt
COC(=O)c1sc(-c2ccc(C(C)(C)C)cc2)cc1NC(=O)CSCC(=O)O | 4 | 2 | 5 | nt | 32* | -437
Cc1ccc(NC(=S)NNC(=O)Nc2ccccc2)cc1 | 3 | 5 | 4 | nt | -1 | 1
Cn1c(-c2ccc(Br)o2)nc2cc(Br)ccc21 | 3 | 1 | -3 | 1 | -3 | 13*
COc1ccc(C(=O)NN=Cc2ccc(OC(=O)c3cccs3)cc2)cc1 | nt | nt | nt | -2 | nt | nt
CCCCNc1nc2c(S(=O)(=O)c3ccccc3)nnn2c2ccccc12 | -8 | 1 | -19 | -43 | -3 | 15*
CC12CCC(C1)C(C)(C)C2NS(=O)(=O)c1ccc(F)cc1 (centres undefined) | 5 | 26* | 4 | nt | -2 | -3
